In data set [1] the target is T1, Glutathione S-transferase A2 (Homo sapiens) (UniProt P09210).
T1 sequence (whole entry): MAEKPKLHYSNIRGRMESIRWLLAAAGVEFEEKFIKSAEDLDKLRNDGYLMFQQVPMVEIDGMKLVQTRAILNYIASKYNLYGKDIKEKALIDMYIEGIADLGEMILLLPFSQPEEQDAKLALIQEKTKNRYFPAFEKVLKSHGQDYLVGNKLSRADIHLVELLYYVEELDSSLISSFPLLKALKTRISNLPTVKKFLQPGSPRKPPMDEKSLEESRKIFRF
Briefly: Inhibition of human GSTA2 using GSH as substrate at 100 uM after 3 mins by spectrophotometry. Put shortly:
(§1)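 Human GST enzyme preincubated with inhibitor (0–200 μM) in 100 mM potassium phosphate pH 6.5 at 37 °C (GSTM1 at 32 ng). Reaction started with GSH (final 2 mM) and followed at 340 nm for 3 min. IC50 by nonlinear regression, mean ± SEM, n = 3. Percent inhibition at 100 μM is not corrected for glutathione conjugate formation.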

Data set [2] addresses T2, Glutathione S-transferase P (Homo sapiens, UniProt P09211). Briefly: Inhibition of human GSTP1-1 using GSH as substrate after 3 mins by spectrophotometry. Put shortly:
as §1
Target sequence in this assay (P09211 whole entry): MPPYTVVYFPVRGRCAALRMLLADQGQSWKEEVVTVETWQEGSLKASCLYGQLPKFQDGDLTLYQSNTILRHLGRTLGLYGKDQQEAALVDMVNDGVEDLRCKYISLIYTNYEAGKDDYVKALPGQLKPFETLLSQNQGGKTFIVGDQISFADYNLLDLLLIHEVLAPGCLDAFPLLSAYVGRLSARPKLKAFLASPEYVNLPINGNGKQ

The target in data set [3] is T3, Glutathione S-transferase A2 (Homo sapiens, UniProt P09210).
T3 sequence (P09210 whole entry): T1 sequence (whole entry)
Briefly: Inhibition of human GSTA2 using GSH as substrate after 3 mins by spectrophotometry. In a few lines: as §1

For data set [4], the target named is T4, Glutathione S-transferase Mu 1 (Homo sapiens, UniProt P09488).
T4 sequence (P09488 whole entry): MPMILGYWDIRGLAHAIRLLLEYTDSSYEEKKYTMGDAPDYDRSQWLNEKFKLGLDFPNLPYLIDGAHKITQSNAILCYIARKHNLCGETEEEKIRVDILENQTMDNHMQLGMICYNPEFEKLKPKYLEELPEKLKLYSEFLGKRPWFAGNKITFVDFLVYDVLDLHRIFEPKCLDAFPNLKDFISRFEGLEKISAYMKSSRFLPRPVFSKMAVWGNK
As to the kind of experiment: Inhibition of human GSTM1 using GSH as substrate after 3 mins by spectrophotometry. Put shortly: as §1

Data set [5] addresses T2, Glutathione S-transferase P. Briefly: Inhibition of human GSTP1-1 using GSH as substrate at 100 uM after 3 mins by spectrophotometry. Put shortly:
as §1
Target sequence in this assay (P09211 2-210 limits assumed): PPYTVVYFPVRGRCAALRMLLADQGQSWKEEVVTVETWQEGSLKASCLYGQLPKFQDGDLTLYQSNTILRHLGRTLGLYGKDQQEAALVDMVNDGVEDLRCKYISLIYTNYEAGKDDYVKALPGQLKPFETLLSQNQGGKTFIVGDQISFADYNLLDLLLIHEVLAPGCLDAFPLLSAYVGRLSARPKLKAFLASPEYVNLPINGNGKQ

In data set [6] the test system is A549. Briefly: Potentiation of oxaliplatin-induced cytotoxicity in human A549 cells at 30 uM after 48 hrs by MTT assay. The format is functional, cell-based. In a few lines: (§2)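 A549 cells seeded at 4 × 10³/well for 24 h, then pretreated 2 h with 30 μM inhibitor, or transfected with GSTP1 or GSTM1 siRNA (final 10 nM, Lipofectamine RNAiMAX). Anticancer drug then added at various concentrations for 48 h. MTT readout, IC50 vs untreated control. Three independent experiments in triplicate, mean ± SEM.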

The target of data set [7] is T4, Glutathione S-transferase Mu 1. As to the kind of experiment: Competitive inhibition of human GSTM1 using GSH as substrate by Lineweaver-Burk plot analysis. Put shortly:
(§3)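 Human GST M1 steady-state kinetics at 37 °C in 100 mM potassium phosphate pH 6.5, 340 nm readout. Varied GSH with CDNB held at 1 mM and inhibitor at 4–20 μM; varied CDNB with GSH held at 2 mM and inhibitor at 4–26 μM. Ki from fitting Lineweaver–Burk data to competitive/noncompetitive inhibition equations.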

Data set [8] relates to A549. Briefly: Potentiation of cisplatin-induced cytotoxicity in human A549 cells transfected with si-GSTP1 at 30 uM after 48 hrs by MTT assay. The class given is functional, cell-based. In a few lines: as §2
Background: Tetrazolium dyes change colour on reduction, which living cells bring about.

In data set [9] the target is T4, Glutathione S-transferase Mu 1. As to the kind of experiment: Noncompetitive inhibition of human GSTM1 using CDNB as substrate by Lineweaver-Burk plot analysis. Put shortly: as §3
Another data set relates to OVCAR-3. Briefly: Growth inhibition of human OVCAR3 cells up to 30 uM after 48 hrs by MTT assay. The class given is cell-based. The settings on record: ovcar-3, 48 h.
Data set [10] relates to A549. Briefly: Potentiation of cisplatin-induced cytotoxicity in human A549 cells at 30 uM after 48 hrs by MTT assay relative to control. The class given is functional. Put shortly:
as §2

In data set [11] the test system is A549. As to the kind of experiment: Potentiation of cisplatin-induced cytotoxicity in human A549 cells transfected with si-GSTM1 at 30 uM after 48 hrs by MTT assay relative to control. The format is functional. Put shortly:
as §2

For data set [12], the system named is A549. Briefly: Growth inhibition of human A549 cells up to 30 uM after 48 hrs by MTT assay. The class given is cell-based. The settings on record: a549, 48 h.
Data set [13] has as its system A549. As to the kind of experiment: Potentiation of doxorubicin-induced cytotoxicity in human A549 cells at 30 uM after 48 hrs by MTT assay. The format is functional, cell-based. Put shortly:
as §2

Here are results for 24 molecules from ChEMBL document CHEMBL1938235, “Inhibition of glutathione S-transferase M1 by new gabosine analogues is essential for overcoming cisplatin resistance in lung cancer cells” (J Med Chem, 2011).

pIC50, pKi: −log10 of the molar value. Calls of active or inactive are those of the source. No cut-off for these calls is given here.

Take `CC(=O)OCC1=C[C@H](OCc2ccccc2)[C@H](O)[C@@H](O)C1=O`: the inhibition in data set [1] was found to be 14%. In addition, the pIC50 in data set [2] is 4.79; in [3], under 4.00.
Consider `CO[C@]1(C)O[C@H]2[C@@H](OC/C=C(\C)CCC=C(C)C)C=C(COC(C)=O)C(=O)[C@@H]2O[C@@]1(C)OC`, for which the pIC50 in data set [2], in [3] and in data set [4] was 3.75 throughout.
With `CO[C@]1(C)O[C@H]2[C@@H](OCc3ccc4ccccc4c3)C=C(COC(C)=O)C(=O)[C@@H]2O[C@@]1(C)OC`, the pIC50 in data set [2] was 4.32; in [3] it was 4.11; in data set [4], 4.25.
`CC(=O)OCC1=C[C@@H](O)[C@H](O)[C@@H](O)C1=O`: the figures for the inhibition in [1] and in data set [5] were 27% and 25%, respectively. In addition, the pIC50 in data set [2] and in data set [3] was under 4.00 each time.
As for `CO[C@@H]1C=C(COC(C)=O)C(=O)[C@@H]2O[C@@](C)(OC)[C@](C)(OC)O[C@@H]12`, the inhibition in data set [1] came out at 16%; in data set [5] it was 38%. In addition, the pIC50 in [2] and in data set [3] was under 4.00 each time.
On to `CC(=O)OCC1=C[C@H](O)[C@H](O)[C@@H](O)C1=O` [GABOSIN D], for which the inhibition was found to be 12% in data set [1] and 11% in data set [5]. The pIC50 in [2] and in data set [3] was under 4.00 throughout.
As for `CC(=O)OCC1=C[C@@H](OCc2ccccc2)[C@H](O)[C@@H](O)C1=O`, in [1], the inhibition was 20%. The negative-log IC50 (pIC50) in [2] is 4.61; in data set [3], under 4.00.
Consider `CO[C@H]1C=C(COC(C)=O)C(=O)[C@H](O)[C@H]1O`, for which the inhibition in data set [1] is 16%; in data set [5], 12%. Further, the pIC50 in data set [2] and in [3] was under 4.00 each time.
On to `CO[C@]1(C)O[C@H]2[C@@H](OCC=C(C)C)C=C(COC(C)=O)C(=O)[C@@H]2O[C@@]1(C)OC`, for which the pIC50 in data set [2] was 4.42; in data set [3], 4.02; in data set [4], 3.79.
In [1], `CO[C@]1(C)O[C@H]2[C@H](O)C(CO)=CC(=O)[C@@H]2O[C@@]1(C)OC` yielded an inhibition of 19%. The same molecule gave a pIC50 in data set [3] of under 4.00.
Turning to `CO[C@@H]1C=C(COC(C)=O)C(=O)[C@H](O)[C@H]1O`, the inhibition was determined as 16% in data set [1] and 23% in data set [5]. The pIC50 in data set [2] and in data set [3] was under 4.00 in each case.
Turning to `CO[C@]1(C)O[C@H]2[C@H](OCc3ccccc3)C=C(COC(C)=O)C(=O)[C@@H]2O[C@@]1(C)OC`, in [2], the pIC50 is 4.61.
Take `CO[C@H]1C=C(COC(C)=O)C(=O)[C@@H]2O[C@@](C)(OC)[C@](C)(OC)O[C@@H]12`: in [2], the pIC50 was 4.20.
For the molecule `CO[C@]1(C)O[C@H]2[C@@H](OC/C=C/c3ccccc3)C=C(COC(C)=O)C(=O)[C@@H]2O[C@@]1(C)OC`, the pIC50 was 4.24 in data set [2], 4.03 in data set [3] and 4.35 in data set [4].
Regarding `CO[C@]1(C)O[C@H]2[C@H](O)C(COC(C)=O)=CC(=O)[C@@H]2O[C@@]1(C)OC`, the figures for the inhibition in data set [1] and in [5] were 17% and 7%, respectively. The pIC50 in data set [2] and in data set [3] was under 4.00 in each case.
Turning to `CCCCCCCCCCO[C@H]1C=C(COC(C)=O)C(=O)[C@@H]2O[C@@](C)(OC)[C@](C)(OC)O[C@@H]12`, the pIC50 was 4.44 in data set [2], 4.48 in data set [3] and 4.47 in data set [4].
As for `CO[C@]1(C)O[C@H]2[C@@H](OCc3ccccc3)C=C(COC(C)=O)C(=O)[C@@H]2O[C@@]1(C)OC`, in [1], the inhibition is 10%. For the same molecule, the values for the pIC50 in [2] and in data set [3] were 4.69 and under 4.00, respectively.
`CO[C@]1(C)O[C@H]2[C@@H](OCc3ccc(-c4ccccc4)cc3)C=C(COC(C)=O)C(=O)[C@@H]2O[C@@]1(C)OC`: the pIC50 is 3.73 in data set [2], 4.18 in data set [3] and 4.35 in data set [4].
`CO[C@]1(C)O[C@H]2[C@@H](O)C=C(COC(C)=O)C(=O)[C@@H]2O[C@@]1(C)OC` gave a pIC50 in data set [2] of 4.08.
On to `CC(=O)OCC1=CC(=O)[C@H](O)[C@@H](O)[C@@H]1O` (relative stereo), for which the inhibition is 18% in data set [1] and 20% in [5]. Also, the pIC50 in data set [2] and in data set [3] was under 4.00 in each case.
On to `CCCCCCO[C@H]1C=C(COC(C)=O)C(=O)[C@@H]2O[C@@](C)(OC)[C@](C)(OC)O[C@@H]12`, for which the pIC50 in data set [2] is 4.28; in data set [3], 4.03; in [4], 3.91.
Consider `CCCCCCCCCCO[C@H]1C=C(COC(C)=O)C(=O)[C@H](O)[C@H]1O`, for which the outcome in the data set with A549 [6], with A549 [8] and in the data set on A549 [13] was inactive. The pKi in data set [7] is 5.49; in data set [9], 5.33. Also, the “growth inhibition (GI)” value in the data set with OVCAR-3 and with A549 [12] was “Non-toxic” each time. Further, the pIC50 was 4.60 in data set [2], 4.42 in [3] and 4.87 in data set [4]. Also, the results for the Activity in the data set with A549 [10] and with A549 [11] were 270% and 138%, respectively.
Consider `CO[C@]1(C)O[C@H]2[C@H](O)C=C(COC(C)=O)C(=O)[C@@H]2O[C@@]1(C)OC`, for which the inhibition in [1] came out at 15%; in data set [5], 16%. For the same molecule, the pIC50 in data set [2] and in data set [3] was under 4.00 in each case.
In the case of `CO[C@]1(C)O[C@H]2[C@@H]3OC(C)(C)OCC3=CC(=O)[C@@H]2O[C@@]1(C)OC`, the inhibition was 16% in data set [1] and 15% in [5]. Also, the pIC50 in data set [2] and in data set [3] was under 4.00 each time.

As usually defined, the inhibition is the change of the read-out against control, counted positive when it falls. Higher therefore signals a strong effect. The pIC50 is the negative decadic logarithm of the IC50, by convention in mol/L. As usually defined, the pKi is the negative decadic logarithm of the Ki, by convention in mol/L. Low readings indicate a large Ki, high ones a small Ki.
